Assay results collected from several papers.
Protocols differ between the studies behind these lines.
Target: Adenosine receptor A1 (ADORA1, Homo sapiens, UniProt P30542)
One construct used (P30542 1-326): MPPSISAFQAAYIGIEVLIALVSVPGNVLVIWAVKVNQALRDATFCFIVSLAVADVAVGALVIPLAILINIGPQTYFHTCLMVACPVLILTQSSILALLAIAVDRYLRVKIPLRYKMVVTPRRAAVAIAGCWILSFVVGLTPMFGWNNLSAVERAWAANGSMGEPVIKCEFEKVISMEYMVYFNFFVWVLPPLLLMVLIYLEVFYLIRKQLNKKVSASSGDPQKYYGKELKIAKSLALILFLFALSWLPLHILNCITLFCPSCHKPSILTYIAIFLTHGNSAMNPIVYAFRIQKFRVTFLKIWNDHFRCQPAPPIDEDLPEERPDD

SMILES	test	conditions	inhibition [%]
Cn1c(=O)[nH]c2nc[nH]c2c1=O	ligand displacement, radioligand	30 µM, cell membranes	78
CNC(=O)[C@@]12C[C@@H]1[C@@H](n1cnc3c(NC)nc(C#C[c-]4cccc4)nc31)[C@H](O)[C@@H]2O.[Fe+2].c1cc[cH-]c1	ligand displacement, radioligand	10 µM, cell membranes	25
O=C(c1ccc(Cl)cc1)N(Cc1ccccc1)C1CCCCC1	cell-free assay	10 µM	1.7
O[C@@H]1[C@H](O)CO[C@H]1n1cnc2c(NCc3cccc(F)c3)ncnc21	ligand displacement, radioligand	10 µM, cell membranes	16
C=CN1CCCn2c1nc1c2c(=O)n(C)c(=O)n1C	ligand displacement, radioligand	10 µM, cell membranes	21
CNc1nc(Cl)nc2c1ncn2[C@@H]1OC[C@@H](O)[C@H]1O	ligand displacement, radioligand	10 µM, cell membranes	< 10
Oc1cccc(Nc2nc(-c3ccc(F)cc3F)cs2)c1	cell-free assay	10 µM	46.5
Ic1cccc2cnccc12	ligand displacement, radioligand	10 µM	-5
O=C1N=C(N2CCCCN2)S/C1=C\c1ccc(F)cc1O	ligand displacement, radioligand	10 µM	< 10
CNc1ncnc2c1ncn2[C@@H]1OC[C@@H](O)[C@H]1O	ligand displacement, radioligand	10 µM, cell membranes	< 10
O=C(Nc1ccc(S(=O)(=O)N2CCC(Cl)CC2)cc1)c1ccc([N+](=O)[O-])o1	ligand displacement, radioligand	10 µM	12
